tested on: Human immunodeficiency virus 1; assay: Antiviral activity against HIV1 3B in human C8166 cells assessed as inhibition of virus-induced cytopathogenicity; format: functional, organism-based; conditions: Human immunodeficiency virus 1, 3B
Summary of the method: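 HIV-1 cytopathic-effect inhibition in C8166 cells, run in parallel with the cytotoxicity test. AZT served as positive control, and EC50 was the read-out.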

Compound	EC50 [µM]
COc1cc2c(c(OC)c1OC)-c1c(cc3c(c1OC)OCO3)[C@H](OC(=O)c1ccccc1)[C@H](C)[C@](C)(O)[C@H]2OC(=O)c1ccccc1	22.9
COc1cc2c(c(OC)c1OC)-c1c(cc3c(c1OC)OCO3)[C@H](OC(=O)c1ccccc1)[C@H](C)[C@](C)(O)[C@H]2OC(=O)/C=C/c1ccccc1	51.4
COc1cc(C[C@@H](C)[C@@H](C)Cc2ccc(OC)c(OC)c2)ccc1O	2.9
C/C=C(\C)C(=O)O[C@H]1c2cc(OC)c(OC)c(OC)c2-c2c(cc3c(c2OC)OCO3)[C@H](OC(=O)c2ccccc2)[C@H](C)[C@H]1C	15.4
C/C=C(\C)C(=O)O[C@H]1c2cc(OC)c(OC)c(OC)c2-c2c(cc3c(c2OC)OCO3)[C@H](OC(=O)/C=C/c2ccccc2)[C@H](C)[C@]1(C)O	7.9
COc1ccc([C@@H]2O[C@H](c3ccc4c(c3)OCO4)[C@@H](C)[C@@H]2C)cc1O	6.8
COc1ccc([C@H]2O[C@H](c3ccc4c(c3)OCO4)[C@@H](C)[C@H]2C)cc1OC	15.5
CCCCCC(=O)O[C@H]1c2cc3c(c(OC)c2-c2c(cc(OC)c(OC)c2OC)[C@H](OC(=O)c2ccccc2)[C@@](C)(O)[C@H]1C)OCO3	28.7
COc1cc2c(c(OC)c1OC)-c1c(cc3c(c1OC)OCO3)C(=O)[C@@H](C)[C@@H](C)C2	20.4
COc1cc2c(cc1O)C[C@@H](C)[C@@H](C)[C@@H]2c1ccc(OC)c(OC)c1	4.5
COc1ccc([C@H]2O[C@@H](c3ccc(OC)c(OC)c3)[C@H](C)[C@@H]2C)cc1OC [GALGRAVIN]	7.7
C/C=C(/C)C(=O)O[C@H]1c2cc(OC)c(OC)c(OC)c2-c2c(cc3c(c2OC)OCO3)[C@H](OC(C)=O)[C@H](C)[C@@H]1C [INTERIOTHERIN C]	9.9
COc1cc2c(c(OC)c1OC)-c1c(cc3c(c1OC)OCO3)[C@H](OC(C)=O)[C@H](C)[C@H](C)C2 [KADSURIN]	79.1
COc1cc(C[C@@H](C)[C@@H](C)Cc2ccc(O)c(OC)c2)ccc1O [MESODIHYDROGUAIARETIC ACID]	4
C/C=C(\C)C(=O)Oc1c(OC)c(OC)cc2c1-c1c(cc(OC)c(OC)c1OC)[C@H](O)[C@H](C)[C@H](C)C2 [METHYL SCHISANTHERIN F]	15.7
COc1ccc(C[C@@H](C)[C@@H](C)Cc2ccc(OC)c(OC)c2)cc1OC [TERAMEPROCOL]	14.8
CC[C@H](C)C(=O)Oc1c(OC)c(OC)cc2c1-c1c(cc(OC)c(OC)c1OC)[C@H](O)[C@H](C)[C@H](C)C2 [TIEGUSANIN A]	29.8
COc1cc2c(c(OC)c1OC)-c1c(cc(OC)c(OC)c1OC(=O)c1ccccc1)[C@H](O)[C@H](C)[C@H](C)C2 [TIEGUSANIN C]	18.5
COc1c(O)cc2c(c1OC)-c1c(cc3c(c1OC)OCO3)C[C@@H](C)[C@@H](C)[C@H]2OC(=O)/C=C/c1ccccc1 [TIEGUSANIN L]	7.3
COc1ccc(CC(C)C(C)Cc2cc(OC)c(OC)c(OC)c2)cc1OC (stereo not drawn) [TIEGUSANIN N]	9.4
Cc1cn([C@H]2C[C@H](N=[N+]=[N-])[C@@H](CO)O2)c(=O)[nH]c1=O [ZIDOVUDINE]	0.00195

tested on: not listed separately; assay: Selectivity index, ratio of CC50 for human C8166 cells to EC50 for HIV1 3B; format: toxicity, cell-based; conditions: read-out: Ratio CC50/EC50

Compound	selectivity ratio
COc1cc2c(c(OC)c1OC)-c1c(cc3c(c1OC)OCO3)[C@H](OC(=O)c1ccccc1)[C@H](C)[C@](C)(O)[C@H]2OC(=O)c1ccccc1	> 8.7
COc1cc2c(c(OC)c1OC)-c1c(cc3c(c1OC)OCO3)[C@H](OC(=O)c1ccccc1)[C@H](C)[C@](C)(O)[C@H]2OC(=O)/C=C/c1ccccc1	> 3.9
COc1cc(C[C@@H](C)[C@@H](C)Cc2ccc(OC)c(OC)c2)ccc1O	5.8
C/C=C(\C)C(=O)O[C@H]1c2cc(OC)c(OC)c(OC)c2-c2c(cc3c(c2OC)OCO3)[C@H](OC(=O)c2ccccc2)[C@H](C)[C@H]1C	5.1
C/C=C(\C)C(=O)O[C@H]1c2cc(OC)c(OC)c(OC)c2-c2c(cc3c(c2OC)OCO3)[C@H](OC(=O)/C=C/c2ccccc2)[C@H](C)[C@]1(C)O	> 25.2
COc1ccc([C@@H]2O[C@H](c3ccc4c(c3)OCO4)[C@@H](C)[C@@H]2C)cc1O	2.9
COc1ccc([C@H]2O[C@H](c3ccc4c(c3)OCO4)[C@@H](C)[C@H]2C)cc1OC	6.7
CCCCCC(=O)O[C@H]1c2cc3c(c(OC)c2-c2c(cc(OC)c(OC)c2OC)[C@H](OC(=O)c2ccccc2)[C@@](C)(O)[C@H]1C)OCO3	4.1
COc1cc2c(c(OC)c1OC)-c1c(cc3c(c1OC)OCO3)C(=O)[C@@H](C)[C@@H](C)C2	> 9.8
COc1cc2c(cc1O)C[C@@H](C)[C@@H](C)[C@@H]2c1ccc(OC)c(OC)c1	6.7
COc1ccc([C@H]2O[C@@H](c3ccc(OC)c(OC)c3)[C@H](C)[C@@H]2C)cc1OC [GALGRAVIN]	5.6
C/C=C(/C)C(=O)O[C@H]1c2cc(OC)c(OC)c(OC)c2-c2c(cc3c(c2OC)OCO3)[C@H](OC(C)=O)[C@H](C)[C@@H]1C [INTERIOTHERIN C]	> 20.2
COc1cc2c(c(OC)c1OC)-c1c(cc3c(c1OC)OCO3)[C@H](OC(C)=O)[C@H](C)[C@H](C)C2 [KADSURIN]	> 2.5
COc1cc(C[C@@H](C)[C@@H](C)Cc2ccc(O)c(OC)c2)ccc1O [MESODIHYDROGUAIARETIC ACID]	6.2
C/C=C(\C)C(=O)Oc1c(OC)c(OC)cc2c1-c1c(cc(OC)c(OC)c1OC)[C@H](O)[C@H](C)[C@H](C)C2 [METHYL SCHISANTHERIN F]	> 12.7
COc1ccc(C[C@@H](C)[C@@H](C)Cc2ccc(OC)c(OC)c2)cc1OC [TERAMEPROCOL]	2
CC[C@H](C)C(=O)Oc1c(OC)c(OC)cc2c1-c1c(cc(OC)c(OC)c1OC)[C@H](O)[C@H](C)[C@H](C)C2 [TIEGUSANIN A]	> 6.7
COc1cc2c(c(OC)c1OC)-c1c(cc(OC)c(OC)c1OC(=O)c1ccccc1)[C@H](O)[C@H](C)[C@H](C)C2 [TIEGUSANIN C]	> 10.8
COc1c(O)cc2c(c1OC)-c1c(cc3c(c1OC)OCO3)C[C@@H](C)[C@@H](C)[C@H]2OC(=O)/C=C/c1ccccc1 [TIEGUSANIN L]	10.2
COc1ccc(CC(C)C(C)Cc2cc(OC)c(OC)c(OC)c2)cc1OC (stereo not drawn) [TIEGUSANIN N]	2.6
Cc1cn([C@H]2C[C@H](N=[N+]=[N-])[C@@H](CO)O2)c(=O)[nH]c1=O [ZIDOVUDINE]	> 500000

tested on: not listed separately; assay: Cytotoxicity against human C8166 cells by MTT assay; format: cell-based; conditions: not given
Summary of the method: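 MTT read-out of C8166 cell viability, run in parallel with the anti-HIV-1 cytopathic-effect assay. AZT served as positive control, and CC50 was derived.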

Compound	CC50 [µM]
COc1cc2c(c(OC)c1OC)-c1c(cc3c(c1OC)OCO3)[C@H](OC(=O)c1ccccc1)[C@H](C)[C@](C)(O)[C@H]2OC(=O)c1ccccc1	> 200
COc1cc2c(c(OC)c1OC)-c1c(cc3c(c1OC)OCO3)[C@H](OC(=O)c1ccccc1)[C@H](C)[C@](C)(O)[C@H]2OC(=O)/C=C/c1ccccc1	> 200
COc1cc(C[C@@H](C)[C@@H](C)Cc2ccc(OC)c(OC)c2)ccc1O	17.2
C/C=C(\C)C(=O)O[C@H]1c2cc(OC)c(OC)c(OC)c2-c2c(cc3c(c2OC)OCO3)[C@H](OC(=O)c2ccccc2)[C@H](C)[C@H]1C	78.2
C/C=C(\C)C(=O)O[C@H]1c2cc(OC)c(OC)c(OC)c2-c2c(cc3c(c2OC)OCO3)[C@H](OC(=O)/C=C/c2ccccc2)[C@H](C)[C@]1(C)O	> 200
COc1ccc([C@@H]2O[C@H](c3ccc4c(c3)OCO4)[C@@H](C)[C@@H]2C)cc1O	19.9
COc1ccc([C@H]2O[C@H](c3ccc4c(c3)OCO4)[C@@H](C)[C@H]2C)cc1OC	104
CCCCCC(=O)O[C@H]1c2cc3c(c(OC)c2-c2c(cc(OC)c(OC)c2OC)[C@H](OC(=O)c2ccccc2)[C@@](C)(O)[C@H]1C)OCO3	119
COc1cc2c(c(OC)c1OC)-c1c(cc3c(c1OC)OCO3)C(=O)[C@@H](C)[C@@H](C)C2	> 200
COc1cc2c(cc1O)C[C@@H](C)[C@@H](C)[C@@H]2c1ccc(OC)c(OC)c1	30
COc1ccc([C@H]2O[C@@H](c3ccc(OC)c(OC)c3)[C@H](C)[C@@H]2C)cc1OC [GALGRAVIN]	43.4
C/C=C(/C)C(=O)O[C@H]1c2cc(OC)c(OC)c(OC)c2-c2c(cc3c(c2OC)OCO3)[C@H](OC(C)=O)[C@H](C)[C@@H]1C [INTERIOTHERIN C]	> 200
COc1cc2c(c(OC)c1OC)-c1c(cc3c(c1OC)OCO3)[C@H](OC(C)=O)[C@H](C)[C@H](C)C2 [KADSURIN]	> 200
COc1cc(C[C@@H](C)[C@@H](C)Cc2ccc(O)c(OC)c2)ccc1O [MESODIHYDROGUAIARETIC ACID]	24.9
C/C=C(\C)C(=O)Oc1c(OC)c(OC)cc2c1-c1c(cc(OC)c(OC)c1OC)[C@H](O)[C@H](C)[C@H](C)C2 [METHYL SCHISANTHERIN F]	> 200
COc1ccc(C[C@@H](C)[C@@H](C)Cc2ccc(OC)c(OC)c2)cc1OC [TERAMEPROCOL]	28.8
CC[C@H](C)C(=O)Oc1c(OC)c(OC)cc2c1-c1c(cc(OC)c(OC)c1OC)[C@H](O)[C@H](C)[C@H](C)C2 [TIEGUSANIN A]	> 200
COc1cc2c(c(OC)c1OC)-c1c(cc(OC)c(OC)c1OC(=O)c1ccccc1)[C@H](O)[C@H](C)[C@H](C)C2 [TIEGUSANIN C]	> 200
COc1c(O)cc2c(c1OC)-c1c(cc3c(c1OC)OCO3)C[C@@H](C)[C@@H](C)[C@H]2OC(=O)/C=C/c1ccccc1 [TIEGUSANIN L]	74.1
COc1ccc(CC(C)C(C)Cc2cc(OC)c(OC)c(OC)c2)cc1OC (stereo not drawn) [TIEGUSANIN N]	24.5
Cc1cn([C@H]2C[C@H](N=[N+]=[N-])[C@@H](CO)O2)c(=O)[nH]c1=O [ZIDOVUDINE]	> 1000
